Measurements: ChEMBL document CHEMBL2417380, “Synthesis, pharmacological assessment, and molecular modeling of 6-chloro-pyridonepezils: new dual AChE inhibitors as potential drugs for the treatment of Alzheimer's disease” (Eur J Med Chem, 2013)
pIC50: −log10 of the molar value.

Columns and labels:
Cholinesterase [1] = biological target: T1, Cholinesterase (Homo sapiens, UniProt P06276); assay: Inhibition of human plasma BuChE using butyrylthiocholine as substrate by Ellman's method
Outline: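 Ellman spectrophotometric assay with BuChE from human serum in 100 mM phosphate buffer, pH 8.0, at 30 °C. Butyrylthiocholine (0.4 mM) was the substrate and DTNB 0.2 mM. Absorbance change at 412 nm gave IC50 as the concentration giving 50% inhibition. Values are mean ± s.e.m. of at least three experiments run in quadruplicate.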

Acetylcholinesterase = Acetylcholinesterase (Homo sapiens, UniProt P22303); assay: Inhibition of purified human erythrocyte AChE using […] as substrate by Ellman's method
[2] = Permeability of the compound at 1 mg/ml after 4 hrs by PAMPA; type: ADME; details: read-out: permeability
Outline: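 PAMPA-BBB: donor filter impregnated with porcine brain lipid in dodecane (20 mg/mL). Compound dissolved in PBS (pH 7.4)/ethanol (7:3) and filtered before loading into the donor wells. The acceptor wells held PBS/ethanol (7:3). Incubated undisturbed 4 h at 25 °C. Acceptor concentration measured by UV at five wavelengths, in four wells, over at least three independent runs; mean (SD).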

Homo sapiens = species on record: Homo sapiens; assay: Selectivity index, ratio of IC50 for human plasma BuChE to IC50 for purified human erythrocyte AChE
Outline: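 Index computed as hBuChE IC50 divided by hAChE IC50. Both IC50s come from the Ellman assay in 100 mM phosphate buffer, pH 8.0, at 30 °C, read at 412 nm with DTNB 0.2 mM. AChE was purified from human erythrocytes with acetylthiocholine substrate; BuChE came from human serum with butyrylthiocholine substrate, each substrate at 0.4 mM.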

Cholinesterase [3] = biological target: T1, Cholinesterase; assay: Ratio of donepezil IC50 to compound IC50 for human plasma BuChE

T1 sequence (P06276 whole entry): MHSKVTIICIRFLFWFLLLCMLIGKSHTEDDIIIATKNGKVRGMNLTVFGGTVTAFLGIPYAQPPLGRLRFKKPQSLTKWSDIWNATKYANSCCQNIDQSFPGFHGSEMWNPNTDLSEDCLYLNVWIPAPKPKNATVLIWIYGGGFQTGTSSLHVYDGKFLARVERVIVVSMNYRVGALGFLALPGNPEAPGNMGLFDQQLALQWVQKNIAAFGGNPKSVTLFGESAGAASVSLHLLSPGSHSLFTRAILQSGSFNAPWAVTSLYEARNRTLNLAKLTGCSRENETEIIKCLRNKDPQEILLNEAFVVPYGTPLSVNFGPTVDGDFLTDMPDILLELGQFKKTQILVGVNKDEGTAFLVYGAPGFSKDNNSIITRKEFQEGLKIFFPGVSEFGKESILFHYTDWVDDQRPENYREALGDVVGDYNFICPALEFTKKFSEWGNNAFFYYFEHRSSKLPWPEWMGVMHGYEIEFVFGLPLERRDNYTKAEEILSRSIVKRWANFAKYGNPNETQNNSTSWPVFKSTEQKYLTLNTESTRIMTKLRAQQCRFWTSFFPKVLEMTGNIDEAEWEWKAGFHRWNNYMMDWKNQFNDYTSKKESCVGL
Sequence of Acetylcholinesterase (P22303 whole entry): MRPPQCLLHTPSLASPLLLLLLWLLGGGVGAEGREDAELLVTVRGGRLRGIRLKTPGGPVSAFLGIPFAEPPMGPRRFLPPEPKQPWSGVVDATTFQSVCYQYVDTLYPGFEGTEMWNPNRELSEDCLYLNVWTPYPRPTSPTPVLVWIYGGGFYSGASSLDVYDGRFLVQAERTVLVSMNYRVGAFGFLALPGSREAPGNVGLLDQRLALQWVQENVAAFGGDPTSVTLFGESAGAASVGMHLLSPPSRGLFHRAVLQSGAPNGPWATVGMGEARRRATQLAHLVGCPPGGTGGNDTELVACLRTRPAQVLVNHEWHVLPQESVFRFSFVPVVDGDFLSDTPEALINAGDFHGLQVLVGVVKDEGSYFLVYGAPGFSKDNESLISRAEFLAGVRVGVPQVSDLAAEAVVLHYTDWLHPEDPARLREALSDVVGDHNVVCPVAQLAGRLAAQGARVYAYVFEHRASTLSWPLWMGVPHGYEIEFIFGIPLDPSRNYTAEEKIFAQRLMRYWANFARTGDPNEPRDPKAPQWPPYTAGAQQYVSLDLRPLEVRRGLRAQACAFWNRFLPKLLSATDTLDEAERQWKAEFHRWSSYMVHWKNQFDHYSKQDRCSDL

Row | SMILES | pIC50 (Cholinesterase [1]) | pIC50 (Acetylcholinesterase) | Papp at 4 h, 1 mg/ml [2] [×10⁻⁶ cm/s] | Ratio IC50 (Homo sapiens) | Ratio IC50 (Cholinesterase [3])
1 | N#Cc1c(Cl)nc(NCCC2CCN(Cc3ccccc3)CC2)c(C#N)c1-c1ccccc1 | < 5.00 | 5.36 | – | – | –
2 | N#Cc1cc(C#N)c(NC2CCN(Cc3ccccc3)CC2)nc1Cl | < 5.00 | 5.27 | 7.39 | – | –
3 | N#Cc1c(Cl)nc(NC2CCN(Cc3ccccc3)CC2)c(C#N)c1-c1ccccc1 | < 5.00 | 5.03 | – | – | –
4 | N#Cc1cc(C#N)c(NCCC2CCN(Cc3ccccc3)CC2)nc1Cl | 6.33 | 6.51 | 8.52 | 1.52 | 5
5 | N#Cc1cc(C#N)c(NC2CCN(Cc3ccccc3)CC2)nc1NC1CCN(Cc2ccccc2)CC1 | < 5.00 | 5.14 | 5 | – | –
6 | N#Cc1c(Cl)nc(NCCCC2CCN(Cc3ccccc3)CC2)c(C#N)c1-c1ccccc1 | 5.03 | 5.41 | 10.1 | 2.43 | –
7 | N#Cc1cc(C#N)c(NCCCCC2CCN(Cc3ccccc3)CC2)nc1Cl | 5.09 | 7.89 | 6.99 | 625 | –
8 | N#Cc1cc(C#N)c(NCCCC2CCN(Cc3ccccc3)CC2)nc1Cl | 5.08 | 7.27 | 5.98 | 155 | –
9 | N#Cc1c(NCCC2CCN(Cc3ccccc3)CC2)nc(NCCC2CCN(Cc3ccccc3)CC2)c(C#N)c1-c1ccccc1 | < 5.00 | 5.01 | – | – | –
10 | N#Cc1c(Cl)nc(NCCCCC2CCN(Cc3ccccc3)CC2)c(C#N)c1-c1ccccc1 | 5.25 | 7.51 | 10.3 | 181 | –
